Source: ChEMBL document CHEMBL5247671, “Design and Synthesis of Pyrazole-Based Macrocyclic Kinase Inhibitors Targeting BMPR2” (ACS Med Chem Lett, 2023)

Key:
[1] = target: Glycogen synthase kinase-3 beta (Homo sapiens, UniProt P49841); experiment: Binding affinity to recombinant GSK3B (unknown origin) assessed as change in melting temperature at 10 uM by DSF assay
Procedure, shortened: (§1)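 Differential scanning fluorimetry on an in-house panel of 90 recombinant kinases. Stabilization is read as the shift in melting temperature (ΔTm) relative to ligand-free protein. Staurosporine served as the positive control, and binding was also compared against its ΔTm.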

[2] = target: T1, Bone morphogenetic protein receptor type-2 (Homo sapiens) (UniProt Q13873); experiment: Binding affinity to recombinant BMPR2 (unknown origin) assessed as change in melting temperature at 10 uM by DSF assay; procedure, shortened: as §1
T1 sequence (whole entry): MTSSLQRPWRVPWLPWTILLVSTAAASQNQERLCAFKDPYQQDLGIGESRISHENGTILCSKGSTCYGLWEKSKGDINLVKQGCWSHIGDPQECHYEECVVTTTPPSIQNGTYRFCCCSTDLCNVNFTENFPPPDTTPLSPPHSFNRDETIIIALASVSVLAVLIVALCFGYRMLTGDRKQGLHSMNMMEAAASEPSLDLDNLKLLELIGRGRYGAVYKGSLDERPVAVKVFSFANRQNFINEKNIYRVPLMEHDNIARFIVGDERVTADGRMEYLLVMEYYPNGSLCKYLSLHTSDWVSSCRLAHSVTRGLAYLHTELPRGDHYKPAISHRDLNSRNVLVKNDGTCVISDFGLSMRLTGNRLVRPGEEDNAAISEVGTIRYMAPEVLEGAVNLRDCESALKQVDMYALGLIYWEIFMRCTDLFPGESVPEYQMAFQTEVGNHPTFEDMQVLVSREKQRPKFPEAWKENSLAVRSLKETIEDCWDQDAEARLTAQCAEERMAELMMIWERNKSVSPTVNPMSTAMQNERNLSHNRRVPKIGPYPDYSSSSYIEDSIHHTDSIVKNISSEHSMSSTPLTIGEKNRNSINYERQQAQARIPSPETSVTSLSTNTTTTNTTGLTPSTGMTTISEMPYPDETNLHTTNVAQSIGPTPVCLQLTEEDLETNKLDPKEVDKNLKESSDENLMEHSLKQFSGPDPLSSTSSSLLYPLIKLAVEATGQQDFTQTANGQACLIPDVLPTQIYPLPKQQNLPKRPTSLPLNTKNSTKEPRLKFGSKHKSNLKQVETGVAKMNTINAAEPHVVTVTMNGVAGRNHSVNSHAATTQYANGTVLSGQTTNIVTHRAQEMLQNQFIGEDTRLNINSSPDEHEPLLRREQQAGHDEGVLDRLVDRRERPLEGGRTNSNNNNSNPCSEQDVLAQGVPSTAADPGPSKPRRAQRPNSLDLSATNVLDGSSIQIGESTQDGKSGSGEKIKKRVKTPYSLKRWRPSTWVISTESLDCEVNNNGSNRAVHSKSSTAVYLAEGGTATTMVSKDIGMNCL

[3] = target: T2, Bone morphogenetic protein receptor type-2 (Homo sapiens, UniProt Q13873); experiment: Inhibition of BMPR2 (174 to end residues) (unknown origin) using MBP as substrate incubated for 60 mins in presence of ATP by ADP Glo assay
T2 sequence (Q13873 whole entry): T1 sequence (whole entry)
Procedure, shortened: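 Enzymatic inhibition of the BMPR2 kinase was read out by ADP-Glo detection of ADP formed, and IC50 values were derived from concentration–response data.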

[4] = target: Glycogen synthase kinase-3 alpha (Homo sapiens, UniProt P49840); experiment: Inhibition of N-terminal NanoLuc-fused full length GSK3A (unknown origin) transfected in HEK293T cells incubated for 2 hrs in presence of tracer K8 by NanoBRET assay; format: cell-based
Chain of Glycogen synthase kinase-3 alpha (P49840 whole entry, the tested form may be a part): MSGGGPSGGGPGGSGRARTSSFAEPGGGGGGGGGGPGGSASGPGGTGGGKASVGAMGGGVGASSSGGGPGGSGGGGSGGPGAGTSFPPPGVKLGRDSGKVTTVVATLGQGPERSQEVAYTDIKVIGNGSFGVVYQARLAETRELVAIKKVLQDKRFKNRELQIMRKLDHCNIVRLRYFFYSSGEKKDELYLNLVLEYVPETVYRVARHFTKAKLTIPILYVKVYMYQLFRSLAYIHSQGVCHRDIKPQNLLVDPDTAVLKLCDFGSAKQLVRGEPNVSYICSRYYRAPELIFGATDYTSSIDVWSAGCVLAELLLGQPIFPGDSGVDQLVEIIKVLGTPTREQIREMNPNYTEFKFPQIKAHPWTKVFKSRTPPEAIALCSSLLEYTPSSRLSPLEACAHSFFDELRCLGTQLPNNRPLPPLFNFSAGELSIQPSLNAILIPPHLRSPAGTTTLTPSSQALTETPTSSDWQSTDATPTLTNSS
Procedure, shortened: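 Cellular target engagement by NanoBRET in intact cells expressing NanoLuc-fused GSK3A or GSK3B, with EC50 values derived from tracer displacement.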

[5] = target: Vascular endothelial growth factor receptor 1 (Homo sapiens) (UniProt P17948); experiment: Binding affinity to recombinant FLT1 (unknown origin) assessed as change in melting temperature at 10 uM by DSF assay; procedure, shortened: as §1
Chain of Vascular endothelial growth factor receptor 1 (Homo sapiens) (P17948 whole entry): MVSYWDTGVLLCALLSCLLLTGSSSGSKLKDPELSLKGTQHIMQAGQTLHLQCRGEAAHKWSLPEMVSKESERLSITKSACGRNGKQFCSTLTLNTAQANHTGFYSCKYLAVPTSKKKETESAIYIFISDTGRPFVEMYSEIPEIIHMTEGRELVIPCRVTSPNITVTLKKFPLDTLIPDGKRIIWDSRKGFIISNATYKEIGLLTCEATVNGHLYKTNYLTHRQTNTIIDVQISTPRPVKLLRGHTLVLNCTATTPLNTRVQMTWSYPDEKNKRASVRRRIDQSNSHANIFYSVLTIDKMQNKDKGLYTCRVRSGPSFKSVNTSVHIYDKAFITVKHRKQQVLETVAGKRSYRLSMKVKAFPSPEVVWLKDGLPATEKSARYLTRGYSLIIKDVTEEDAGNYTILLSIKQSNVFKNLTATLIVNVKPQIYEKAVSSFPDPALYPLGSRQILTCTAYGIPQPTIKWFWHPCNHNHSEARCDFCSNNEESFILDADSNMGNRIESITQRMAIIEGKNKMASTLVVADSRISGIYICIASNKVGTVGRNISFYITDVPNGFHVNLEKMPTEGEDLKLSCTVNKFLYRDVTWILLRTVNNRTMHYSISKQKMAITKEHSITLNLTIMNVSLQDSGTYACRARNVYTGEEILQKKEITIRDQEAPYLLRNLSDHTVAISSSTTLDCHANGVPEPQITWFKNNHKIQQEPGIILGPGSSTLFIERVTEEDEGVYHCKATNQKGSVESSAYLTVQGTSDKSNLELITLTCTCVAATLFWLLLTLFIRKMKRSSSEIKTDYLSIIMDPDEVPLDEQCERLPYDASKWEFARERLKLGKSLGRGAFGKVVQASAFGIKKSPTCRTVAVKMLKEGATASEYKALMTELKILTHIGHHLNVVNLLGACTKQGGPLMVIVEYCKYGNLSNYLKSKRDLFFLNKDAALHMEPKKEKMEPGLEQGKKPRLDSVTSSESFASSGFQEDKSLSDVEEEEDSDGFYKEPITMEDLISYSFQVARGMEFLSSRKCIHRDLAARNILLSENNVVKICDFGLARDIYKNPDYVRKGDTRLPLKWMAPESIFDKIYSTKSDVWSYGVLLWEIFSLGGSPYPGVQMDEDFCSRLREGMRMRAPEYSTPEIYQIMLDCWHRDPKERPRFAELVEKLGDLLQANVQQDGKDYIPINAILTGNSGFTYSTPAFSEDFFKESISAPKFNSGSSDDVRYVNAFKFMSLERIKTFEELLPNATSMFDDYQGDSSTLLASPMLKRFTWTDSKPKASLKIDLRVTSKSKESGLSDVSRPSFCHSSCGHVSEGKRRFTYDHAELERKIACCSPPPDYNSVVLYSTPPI

[6] = target: T3, Serine/threonine-protein kinase 4 (Homo sapiens) (UniProt Q13043); experiment: Binding affinity to recombinant STK4 (unknown origin) assessed as change in melting temperature at 10 uM by DSF assay; procedure, shortened: as §1
T3 sequence (whole entry): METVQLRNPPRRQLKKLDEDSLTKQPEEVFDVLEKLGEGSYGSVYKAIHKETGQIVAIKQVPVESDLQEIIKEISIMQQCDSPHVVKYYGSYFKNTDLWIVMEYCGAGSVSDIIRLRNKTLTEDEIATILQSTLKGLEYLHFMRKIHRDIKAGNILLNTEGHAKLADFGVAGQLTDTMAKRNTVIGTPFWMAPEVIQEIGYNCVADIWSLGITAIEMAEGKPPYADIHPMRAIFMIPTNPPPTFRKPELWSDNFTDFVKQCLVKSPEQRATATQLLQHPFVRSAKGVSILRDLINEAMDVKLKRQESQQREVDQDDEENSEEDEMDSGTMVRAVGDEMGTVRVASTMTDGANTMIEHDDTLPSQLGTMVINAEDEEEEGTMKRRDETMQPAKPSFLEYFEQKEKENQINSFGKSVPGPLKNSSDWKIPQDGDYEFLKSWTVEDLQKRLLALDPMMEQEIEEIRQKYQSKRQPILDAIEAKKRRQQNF

[7] = target: T1, Bone morphogenetic protein receptor type-2 (Homo sapiens); experiment: Inhibition of recombinant BMPR2 (unknown origin) at 10 uM by DSF assay relative to […]
[8] = target: Vascular endothelial growth factor receptor 1 (Homo sapiens) (UniProt P17948); experiment: Inhibition of recombinant FLT1 (unknown origin) at 10 uM by DSF assay relative to staurosporine; procedure, shortened: as §1
[9] = target: MAP/microtubule affinity-regulating kinase 3 (Homo sapiens) (UniProt P27448); experiment: Inhibition of recombinant MARK3 (unknown origin) at 10 uM by DSF assay relative to staurosporine; procedure, shortened: as §1
Chain of MAP/microtubule affinity-regulating kinase 3 (Homo sapiens) (P27448 whole entry, looked up): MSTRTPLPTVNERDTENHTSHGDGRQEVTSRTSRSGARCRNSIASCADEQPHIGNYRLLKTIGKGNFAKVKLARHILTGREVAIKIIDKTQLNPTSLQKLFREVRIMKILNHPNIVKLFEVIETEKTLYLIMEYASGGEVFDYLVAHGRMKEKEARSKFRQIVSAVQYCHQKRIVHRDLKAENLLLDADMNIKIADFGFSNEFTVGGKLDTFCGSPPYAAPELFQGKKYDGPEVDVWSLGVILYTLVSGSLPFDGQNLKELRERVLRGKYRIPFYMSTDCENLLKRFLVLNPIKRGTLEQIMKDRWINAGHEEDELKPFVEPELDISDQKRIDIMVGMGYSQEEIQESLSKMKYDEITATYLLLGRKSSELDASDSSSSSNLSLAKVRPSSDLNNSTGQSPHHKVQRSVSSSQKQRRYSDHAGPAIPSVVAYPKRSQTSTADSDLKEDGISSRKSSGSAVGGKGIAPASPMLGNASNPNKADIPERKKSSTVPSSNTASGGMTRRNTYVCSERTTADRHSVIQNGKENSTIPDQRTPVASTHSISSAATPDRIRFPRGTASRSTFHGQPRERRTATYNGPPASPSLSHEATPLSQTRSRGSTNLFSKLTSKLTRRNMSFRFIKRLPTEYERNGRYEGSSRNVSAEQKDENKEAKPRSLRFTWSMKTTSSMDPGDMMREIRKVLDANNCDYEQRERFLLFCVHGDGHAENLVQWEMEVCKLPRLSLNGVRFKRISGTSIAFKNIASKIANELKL

[10] = target: Mitogen-activated protein kinase 8 (Homo sapiens) (UniProt P45983); experiment: Inhibition of JNK1 (unknown origin) assessed as residual activity at 1 uM by Kinomescan assay relative to staurosporine
Chain of Mitogen-activated protein kinase 8 (Homo sapiens) (P45983 whole entry): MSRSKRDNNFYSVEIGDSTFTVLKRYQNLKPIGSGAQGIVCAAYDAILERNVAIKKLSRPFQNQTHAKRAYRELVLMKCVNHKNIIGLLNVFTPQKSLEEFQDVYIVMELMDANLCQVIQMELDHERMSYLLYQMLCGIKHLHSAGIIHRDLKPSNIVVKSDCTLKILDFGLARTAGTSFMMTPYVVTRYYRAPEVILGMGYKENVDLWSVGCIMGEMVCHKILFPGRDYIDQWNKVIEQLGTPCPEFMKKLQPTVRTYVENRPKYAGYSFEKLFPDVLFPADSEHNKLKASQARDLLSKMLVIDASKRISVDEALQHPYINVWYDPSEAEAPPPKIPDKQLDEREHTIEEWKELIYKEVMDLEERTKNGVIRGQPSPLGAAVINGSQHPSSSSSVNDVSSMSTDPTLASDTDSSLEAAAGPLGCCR

Chain of Glycogen synthase kinase-3 beta (P49841 whole entry, looked up): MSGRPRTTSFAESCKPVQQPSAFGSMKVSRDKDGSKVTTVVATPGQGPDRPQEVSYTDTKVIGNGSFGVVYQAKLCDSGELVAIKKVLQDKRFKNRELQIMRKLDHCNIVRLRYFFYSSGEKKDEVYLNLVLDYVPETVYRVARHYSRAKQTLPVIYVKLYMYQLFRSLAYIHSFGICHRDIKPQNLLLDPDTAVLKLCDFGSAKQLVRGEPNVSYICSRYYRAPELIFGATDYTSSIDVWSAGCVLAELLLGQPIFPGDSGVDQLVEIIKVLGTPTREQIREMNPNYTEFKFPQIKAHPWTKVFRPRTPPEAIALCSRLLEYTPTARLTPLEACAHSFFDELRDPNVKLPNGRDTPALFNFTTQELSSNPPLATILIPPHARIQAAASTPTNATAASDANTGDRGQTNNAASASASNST

ΔTm [1]: 8.4 °C | ΔTm [2]: 5.8 °C | IC50 [3]: 0.506 µM | IC50 [4]: 11 µM | ΔTm [5]: 4.2 °C | ΔTm [6]: 3.2 °C | inhibition [7]: 103% | inhibition [8]: 36% | inhibition [9]: 22% | Activity [10]: 27%
SMILES: O=C1NCCc2ccc(cc2)Nc2nccc(n2)Nc2cc1[nH]n2
